Screens (PubChem)
An excerpt weighted towards active compounds, which were near 1.9% of everything screened.
H9c2 TAG inh = inhibitors of triacylglycerol accumulation; inhibition, % at 12.5 µM; 0.66% of 230,000 active; H9c2 cells, Nile Red lipid (TAG) fluorescence; cells loaded with 200 µM oleic acid;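 active means pattern-corrected inhibition of lipid staining of at least 50% with the nuclear-stain viability signal not falling by more than 50%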
CCR6 antag = CCR6 (human) receptor antagonism | 0.49% of 340,000 active | CHO-K1 CCR6 PathHunter beta-arrestin, luminescence, CCL20-stimulated | inhibition, % at 20 µM;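 active means compounds whose inhibition of the agonist-driven luminescence signal at 20 µM reaches about 50%, limit read from the data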;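 further: cells stimulated with CCL20 at 14 nM final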
CXCR6 inh = blocks human CXCR6 beta-arrestin recruitment; O00574; CHO-K1 PathHunter CXCR6 beta-arrestin, luminescence; inhibition, % at 20 µM; 0.36% of 360,000 active; AID 602244; in the data active means inhibition above about 34%, passing the limit was not always enough;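 further: antagonist mode with CXCL16 agonist at 10 nM final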
Target sequence (O00574 whole entry, looked up): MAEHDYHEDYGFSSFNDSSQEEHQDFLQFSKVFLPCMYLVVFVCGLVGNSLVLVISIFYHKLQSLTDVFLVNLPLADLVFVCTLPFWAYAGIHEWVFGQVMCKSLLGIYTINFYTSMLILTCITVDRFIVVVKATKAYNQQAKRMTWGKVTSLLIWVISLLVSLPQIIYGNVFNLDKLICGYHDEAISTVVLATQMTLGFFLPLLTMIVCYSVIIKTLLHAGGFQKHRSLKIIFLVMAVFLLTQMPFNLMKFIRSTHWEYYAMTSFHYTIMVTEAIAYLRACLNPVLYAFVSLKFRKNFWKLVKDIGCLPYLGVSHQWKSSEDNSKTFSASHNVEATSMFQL
APJ antagonist = blocks the human apelin receptor APJ; CHO-K1 APJ beta-arrestin complementation, luminescence; inhibition, % at 20 µM; P35414; 0.32% of 330,000 active;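 active means inhibition above about 40% at 20 µM, limit read from the data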;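 further: cells challenged with 10 nM apelin-13 agonist together with compound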
APJ agonist = agonists of human APJ apelin receptor; P35414; CHO-K1 APJ PathHunter beta-arrestin, luminescence; 0% DMSO wells, 100% apelin; activation, % at 20 µM; 0.11% of 330,000 active; AID 2520;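 active means activation more than six SD over the plate average, tested at 20 µM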
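Assay system – PathHunter CHO-K1 APJ (AGTRL-1) beta-arrestin reporter cells · Compound – one dose, 20 µM compound, 1% DMSO · Timing – compound 90 min 25 °C, reagent 1 h · Measured by – luminescence from split beta-galactosidase complementation, Galacton Star/Emerald II substrate · Measure – beta-arrestin recruitment to APJ as agonist activity, luminescent signal · Benchmarks – DMSO vs Apelin-13 10 nM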
EBI2 antag = antagonists of human EBI2 receptor; P32249; EBI2 beta-arrestin recruitment, luminescence, 7a,25-OHC stimulated; inhibition, % at 5 µM; 0.81% of 360,000 active; in the data active means inhibition above about 38%;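 further: enzyme fragment complementation signal reports receptor beta-arrestin coupling in cells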
APJ antag conf = confirmation of human APJ apelin receptor antagonists. APJ beta-arrestin recruitment, luminescence, antagonist mode. AID 2766. 66% of 950 active. inhibition, % at 20 µM. shares compounds with APJ antagonist; in the data active means inhibition above about 50%
A number is an active result; n = inactive; x = not tested or not shown.

SMILES	H9c2 TAG inh	CCR6 antag	CXCR6 inh	APJ antagonist	APJ agonist	EBI2 antag	APJ antag conf
O=S(=O)(c1cccc2nsnc12)N1CCCCC1	x	n	n	n	n	n	x
COC(=O)C[C@@H]1CC[C@@H](NS(=O)(=O)c2ccc(OC)cc2)[C@@H](CO)O1	x	x	x	x	x	n	x
COC(=O)c1ccccc1-c1ccc(/C=N/NC(=O)c2cc3ccccc3o2)o1	x	n	n	n	n	n	x
CCOCCCN1C(=O)CN(C2CCCCC2)C(=O)C1c1ccc(OC)c(OC)c1 (centres undefined)	x	n	n	n	n	n	n
Cc1ccc(C(=O)COC(=O)CN2C(=O)C3C4C=CC(C4)C3C2=O)cc1[N+](=O)[O-] (centres undefined)	x	n	n	n	n	n	x
O=C1OC(c2ccc(F)cc2)=C/C1=C\c1ccc(O)cc1	x	52.1	n	42.6	n	n	73.6
CCSc1nnc(NC(=O)c2ccccn2)s1	n	n	n	44	n	n	60
COc1cc(/C=C2/SC(=S)N(Cc3ccccc3)C2=O)ccc1O	x	59.1	n	46.9	n	n	102.8
CC(=O)c1cccc(Nc2nc(-c3cccc([N+](=O)[O-])c3)cs2)c1	n	n	n	51.8	n	n	n
COc1cc(/C=C2\SC(=S)N(NS(=O)(=O)c3ccccc3)C2=O)ccc1O	n	n	n	40.8	n	n	73.2
COC(=O)/C(=C(O)\C=C\c1ccccc1[N+](=O)[O-])c1nc2ccccc2[nH]1	x	n	n	n	n	n	x
CNC[C@@H]1Oc2cc(Br)ccc2S(=O)(=O)N([C@H](C)CO)C[C@@H]1C	x	x	n	x	x	n	x
O=C(Nc1cccc2nsnc12)c1cc2c(cc1Cl)Sc1nccn1S2(=O)=O	n	n	n	x	x	n	x
Cc1ccc(C(=O)COC(=O)C2CC3CCCC(C2)C3=O)cc1[N+](=O)[O-] (centres undefined)	n	n	n	43.4	n	n	n
COC(=O)CSc1nnc([C@H](Cc2ccccc2)NC(=O)OC(C)(C)C)o1	x	n	n	n	n	n	x
Cc1ccc(OC/C(=N\O)C(C)(C)C)c([N+](=O)[O-])c1	n	n	n	n	n	n	x
C/C=C/c1ccc(OCCCCN(C)Cc2ccccc2)c(OC)c1	x	n	n	50.9	n	n	n
O=C(NC(=S)Nc1cccc(Cl)c1N1CCCCC1)c1ccc2c(c1)OCCO2	x	n	n	44.5	n	n	n
O=C(CNc1cccc(Cl)c1)c1ccc(Cl)cc1	x	n	40.8	72.7	n	n	90.9
O=C(Nc1nnc(SCc2ccc(F)cc2)s1)c1cnccn1	n	n	n	49	n	n	60
Cc1ccc(C(=O)CNc2cccc(Cl)c2)cc1	x	n	n	65.9	n	n	77.1
Cc1ccc2nc(C)cc(C(=O)OCC(=O)c3ccc(Cl)c([N+](=O)[O-])c3)c2c1	n	102	59	86	n	n	126
COc1cccc(C(=O)O[C@@H]2[C@H](Cc3ccccc3)NS(=O)(=O)[C@H]3C[C@@H]4C=C[C@]23O4)c1	n	n	n	n	n	n	x
CCOC(=O)c1ccc(S(=O)(=O)N2CCN(CCC#N)CC2)cc1	n	n	n	n	n	n	x
Nc1[nH]n2c(=O)cc(-c3ccccc3)nc2c1N=Nc1ccc(S(N)(=O)=O)cc1	x	51.4	n	41.6	n	n	64.7
SMILES	H9c2 TAG inh	CCR6 antag	CXCR6 inh	APJ antagonist	APJ agonist	EBI2 antag	APJ antag conf
CS(=O)(=O)Nc1ccccc1-c1ccc2nccn2c1	n	x	n	x	x	n	x
NS(=O)(=O)c1ccc(N=Nc2c(=O)[nH]n3c(=O)c4c([nH]c23)CCCC4)cc1	n	n	n	45.3	n	n	58.0
O=C(NCCc1cnc[nH]1)c1cccs1	n	n	n	43.3	n	n	n
CCOC(=O)Cn1cc(/C=C/[N+](=O)[O-])c2ccccc21	x	n	n	n	n	n	x
O=C1/C(=C\c2cccc(O)c2O)SC(=S)N1Cc1ccccc1	x	n	n	41.8	n	n	67.9
COC(=O)CS(=O)(=O)c1nnc([C@H](Cc2ccccc2)NC(=O)OC(C)(C)C)o1	n	77.1	55.5	48.4	n	n	73.2
CC(C)C(=O)N1CCCC1(C)C(=O)Nc1ccc(-n2cccc2)cc1 (centres undefined)	n	x	n	x	x	n	x
N#Cc1c(N)n(CCc2ccc(F)cc2)c2nc3ccccc3nc12	n	n	n	64.5	n	n	n
Cc1cccn2c(=O)c3cc(C(=O)NC4CCCC4)c(=N)n(Cc4ccc(F)cc4)c3nc12	x	n	n	n	n	n	x
O=[N+]([O-])c1c(Nc2cccc(O)c2)cc(Cl)c2nonc12	x	104.0	111.2	94.4	n	92.8	111.3
O=C(CN(Cc1ccco1)C(=O)c1ccc(Cl)cc1)Nc1c(Cl)cc(Cl)cc1Cl	x	n	n	n	n	n	x
CC1=NN(c2ccc(C)cc2)C(=O)/C1=C/c1ccc(-c2cc([N+](=O)[O-])ccc2O)o1	x	72	42	47	n	n	93
Cc1ccc(C(=O)COC(=O)CN2C(=O)C3C4CCC(C4)C3C2=O)cc1[N+](=O)[O-] (centres undefined)	x	n	n	48.5	n	n	n
CN(C)c1ccc2nc3ccc(=[N+](C)C)cc-3sc2c1	n	n	n	45.3	n	n	n
Cc1csc(SCC(=O)Nc2ccc3[nH]c(=O)[nH]c3c2)n1	n	n	n	n	n	n	x
CCCN(CCC)CCCNC(=O)c1cc2c(=O)n(CC)c3ccccc3c2s1	x	n	n	n	n	n	x
CCCOc1cccc(C2C(C(=O)c3cc4ccccc4o3)=C(O)C(=O)N2c2cc(C)on2)c1 (centres undefined)	x	n	n	47.1	n	n	n
O=C(CC(O)(CC(=O)OCc1ccccc1)C(=O)OCc1ccccc1)OCc1ccccc1	n	n	n	x	x	n	x
Cc1cc(NCc2ccccn2)n2nc(C)c(-c3ccccc3)c2n1	n	n	n	n	n	n	x
COc1cc(/C=C(\C#N)C(=O)c2ccc(O)c(O)c2)cc(I)c1O	n	57.3	n	42.4	n	n	59.9
O=C1C2C3C=CC(C3)C2C(=O)N1/N=C/c1cc(Br)cc([N+](=O)[O-])c1O (centres undefined)	n	54.3	n	42.0	n	n	52.3
Nc1nnc(SCC(=O)Nc2ccc(Cl)c(C(=O)O)c2)s1	n	n	n	45.5	n	n	n
O=C(C1=C(Nc2ccccc2)c2ccccc2S(=O)(=O)N1)c1ccccc1	x	69.9	n	45.1	n	n	72.5
COc1cc2cnc(-c3ccccc3)c(C(=O)c3ccc(F)cc3)c2cc1OC	x	n	n	n	n	n	x
O=C(CCNC(=O)c1ccccc1Cl)Nc1ccc2c(c1)OCCO2	n	x	n	x	x	n	x
